Laboratory results reported in ChEMBL document CHEMBL3525903 (Drug Metab Dispos, 2013).
Each block holds one compound with its values, some of them ahead of it.

Legend:
OCTN1 (SLC22A4) = target: T1, OCTN1 (SLC22A4) (Homo sapiens, UniProt Q9H015); assay: Inhibition of OCTN1 (unknown origin) expressed in HEK293 cells assessed as reduction of [3H]ergothioneine substrate uptake at 1500 uM by liquid scintillation counting; format: cell-based; details: HEK293 cells expressing OCTN1, probe [3H]ergothioneine
T1 sequence (Q9H015 whole entry): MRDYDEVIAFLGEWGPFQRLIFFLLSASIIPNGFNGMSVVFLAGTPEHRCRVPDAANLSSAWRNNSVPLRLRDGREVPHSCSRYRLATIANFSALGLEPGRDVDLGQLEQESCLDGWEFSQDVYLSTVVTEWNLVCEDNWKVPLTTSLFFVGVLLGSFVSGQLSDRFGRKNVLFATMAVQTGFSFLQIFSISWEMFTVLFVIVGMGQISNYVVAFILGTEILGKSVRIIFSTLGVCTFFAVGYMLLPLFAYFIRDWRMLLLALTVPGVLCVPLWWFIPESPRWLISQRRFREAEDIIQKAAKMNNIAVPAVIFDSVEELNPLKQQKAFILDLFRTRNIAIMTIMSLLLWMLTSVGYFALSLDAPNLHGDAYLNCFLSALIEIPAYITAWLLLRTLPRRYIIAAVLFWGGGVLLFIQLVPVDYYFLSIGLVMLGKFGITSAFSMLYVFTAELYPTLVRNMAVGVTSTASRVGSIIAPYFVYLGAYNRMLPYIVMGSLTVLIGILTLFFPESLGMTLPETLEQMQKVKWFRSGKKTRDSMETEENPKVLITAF
Summary of the method: (§1)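 HEK293 cells stably expressing OCTN1 or OCTN2, cultured two days before the assay. Quinidine 1500 µM tested against [3H]ergothioneine (1 μM, OCTN1) or [3H]carnitine (0.1 μM, OCTN2). Vector-cell uptake subtracted.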

OCTN2 = target: T2, OCTN2 (Homo sapiens, UniProt O76082); assay: Inhibition of OCTN2 (unknown origin) expressed in HEK293 cells assessed as reduction of [3H]carnitine substrate uptake at 1500 uM by liquid scintillation counting; format: cell-based; details: HEK293 cells expressing OCTN2, probe [3H]carnitine; summary of the method: as §1
T2 sequence (O76082 whole entry): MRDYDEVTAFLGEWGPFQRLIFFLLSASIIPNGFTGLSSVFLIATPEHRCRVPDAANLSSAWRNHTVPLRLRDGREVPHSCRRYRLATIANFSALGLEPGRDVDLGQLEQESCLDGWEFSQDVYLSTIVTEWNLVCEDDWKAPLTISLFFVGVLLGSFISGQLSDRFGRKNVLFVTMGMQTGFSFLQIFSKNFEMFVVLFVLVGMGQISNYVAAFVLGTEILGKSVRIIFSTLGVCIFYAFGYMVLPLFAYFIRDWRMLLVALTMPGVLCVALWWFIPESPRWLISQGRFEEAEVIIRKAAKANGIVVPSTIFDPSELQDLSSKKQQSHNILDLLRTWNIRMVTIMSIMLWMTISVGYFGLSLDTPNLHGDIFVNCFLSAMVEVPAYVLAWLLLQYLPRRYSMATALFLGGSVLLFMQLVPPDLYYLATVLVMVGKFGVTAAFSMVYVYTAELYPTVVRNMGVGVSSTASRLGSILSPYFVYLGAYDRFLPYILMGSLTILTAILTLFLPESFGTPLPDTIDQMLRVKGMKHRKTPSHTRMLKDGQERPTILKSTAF

[1] = target: T3, Solute carrier organic anion transporter family member 1B1 (Homo sapiens, UniProt Q9Y6L6); assay: Inhibition of OATP1B1 (unknown origin) expressed in HEK293 cells assessed as reduction of [3H]E217betaG substrate uptake at 100 uM by liquid scintillation counting; format: ADME, cell-based; details: hek293, 100 µM
T3 sequence (Q9Y6L6 whole entry): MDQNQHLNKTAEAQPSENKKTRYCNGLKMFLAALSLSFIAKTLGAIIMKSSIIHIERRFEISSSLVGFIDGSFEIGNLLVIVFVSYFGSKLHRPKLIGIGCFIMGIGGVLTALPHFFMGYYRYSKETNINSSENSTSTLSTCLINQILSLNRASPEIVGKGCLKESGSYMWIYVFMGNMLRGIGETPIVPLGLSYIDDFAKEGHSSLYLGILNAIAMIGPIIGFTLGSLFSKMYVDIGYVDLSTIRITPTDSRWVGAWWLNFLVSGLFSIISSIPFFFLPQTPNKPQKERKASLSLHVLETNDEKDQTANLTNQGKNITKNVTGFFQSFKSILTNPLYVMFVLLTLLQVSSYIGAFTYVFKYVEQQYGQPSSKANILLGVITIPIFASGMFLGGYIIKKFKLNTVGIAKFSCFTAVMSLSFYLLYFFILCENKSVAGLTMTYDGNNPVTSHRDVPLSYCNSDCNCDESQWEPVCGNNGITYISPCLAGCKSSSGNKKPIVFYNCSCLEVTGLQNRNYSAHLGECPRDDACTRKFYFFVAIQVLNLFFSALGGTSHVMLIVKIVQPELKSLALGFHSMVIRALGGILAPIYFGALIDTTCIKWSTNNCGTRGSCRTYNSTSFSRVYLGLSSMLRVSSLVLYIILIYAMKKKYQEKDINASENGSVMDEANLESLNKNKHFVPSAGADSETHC
Summary of the method: (§2)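 HEK293 cells transiently transfected with OAT, OATP or OCT plasmid (FuGENE6; 24 h, then 24 h more with sodium butyrate), or stable OCTN1/OCTN2 lines; vector-transfected cells as control. Washed, preincubated 15–60 min at 37 °C in modified Krebs-Henseleit/25 mM HEPES buffer. Uptake of radiolabelled substrate, 100 µM inhibitor. Cells lysed in NaOH and counted by scintillation; counts normalised to medium radioactivity and Lowry protein; vector uptake subtracted.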

[2] = target: T4, Solute carrier organic anion transporter family member 1B3 (Homo sapiens, UniProt Q9NPD5); assay: Inhibition of OATP1B3 (unknown origin) expressed in HEK293 cells assessed as reduction of [3H]CCK8 substrate uptake at 100 uM by liquid scintillation counting; format: ADME, cell-based; details: hek293, 100 µM; summary of the method: as §2
T4 sequence (Q9NPD5 whole entry): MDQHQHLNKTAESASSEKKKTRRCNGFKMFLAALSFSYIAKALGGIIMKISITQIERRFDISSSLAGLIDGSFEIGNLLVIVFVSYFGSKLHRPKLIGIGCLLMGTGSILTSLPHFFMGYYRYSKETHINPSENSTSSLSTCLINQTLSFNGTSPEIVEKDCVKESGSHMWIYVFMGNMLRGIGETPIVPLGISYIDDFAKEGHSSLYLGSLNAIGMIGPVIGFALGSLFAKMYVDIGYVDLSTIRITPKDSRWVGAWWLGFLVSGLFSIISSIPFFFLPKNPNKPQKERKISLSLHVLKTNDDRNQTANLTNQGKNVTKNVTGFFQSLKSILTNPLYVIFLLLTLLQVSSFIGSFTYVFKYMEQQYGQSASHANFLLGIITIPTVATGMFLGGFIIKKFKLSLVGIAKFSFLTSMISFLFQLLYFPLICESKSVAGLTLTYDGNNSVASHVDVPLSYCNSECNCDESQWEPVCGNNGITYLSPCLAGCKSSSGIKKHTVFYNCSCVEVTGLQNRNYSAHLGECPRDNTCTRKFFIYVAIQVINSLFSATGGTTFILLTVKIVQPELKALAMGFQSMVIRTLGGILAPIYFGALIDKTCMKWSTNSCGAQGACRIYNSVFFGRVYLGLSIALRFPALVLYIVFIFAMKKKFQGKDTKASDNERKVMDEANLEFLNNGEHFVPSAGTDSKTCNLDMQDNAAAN

[3] = target: T5, Broad substrate specificity ATP-binding cassette transporter ABCG2 (Homo sapiens, UniProt Q9UNQ0); assay: Inhibition of human BCRP expressed in MDCK2 cells assessed as reduction of [3H]E-sul substrate transport at 50 uM by liquid scintillation counting; format: ADME, cell-based; details: mdck-ii
T5 sequence (Q9UNQ0 whole entry): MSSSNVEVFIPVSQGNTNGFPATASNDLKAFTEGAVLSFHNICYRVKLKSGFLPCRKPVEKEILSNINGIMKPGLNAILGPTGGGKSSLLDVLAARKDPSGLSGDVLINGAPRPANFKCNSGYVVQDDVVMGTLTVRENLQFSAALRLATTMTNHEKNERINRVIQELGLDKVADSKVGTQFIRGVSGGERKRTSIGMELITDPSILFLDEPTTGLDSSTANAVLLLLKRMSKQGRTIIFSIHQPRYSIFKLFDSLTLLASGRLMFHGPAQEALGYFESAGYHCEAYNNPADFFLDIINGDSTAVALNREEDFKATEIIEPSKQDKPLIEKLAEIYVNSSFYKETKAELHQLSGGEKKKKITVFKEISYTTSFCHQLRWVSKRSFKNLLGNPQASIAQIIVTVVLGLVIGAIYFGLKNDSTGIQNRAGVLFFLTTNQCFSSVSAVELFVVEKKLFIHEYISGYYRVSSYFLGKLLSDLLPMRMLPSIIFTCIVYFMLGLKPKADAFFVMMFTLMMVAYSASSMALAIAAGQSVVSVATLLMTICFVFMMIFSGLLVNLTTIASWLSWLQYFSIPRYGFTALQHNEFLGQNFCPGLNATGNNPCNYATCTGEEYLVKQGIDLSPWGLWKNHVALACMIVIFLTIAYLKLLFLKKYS
Summary of the method: (§3)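 Membrane vesicles made from MDCKII cells expressing BCRP or MRP2, and from parental cells (1 μg/μL protein). Run in Tris-sucrose buffer, pH 7.4, with 10 mM MgCl2, creatine phosphokinase and ATP, or AMP as control. Substrates: 0.035 μM [3H]E-sul for BCRP, 2 min; 0.033 μM [3H]E217βG for MRP2, 5 min; both at 37 °C. Stopped ice-cold, filtered, and counted by scintillation.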

[4] = target: ATP-binding cassette sub-family C member 2 (Homo sapiens, UniProt Q92887); assay: Inhibition of human MRP2 expressed in MDCK2 cells assessed as reduction of [3H]E217betaG substrate transport at 25 uM by liquid scintillation counting; format: ADME, cell-based; details: mdck-ii; summary of the method: as §3
Chain of ATP-binding cassette sub-family C member 2 (Q92887 whole entry): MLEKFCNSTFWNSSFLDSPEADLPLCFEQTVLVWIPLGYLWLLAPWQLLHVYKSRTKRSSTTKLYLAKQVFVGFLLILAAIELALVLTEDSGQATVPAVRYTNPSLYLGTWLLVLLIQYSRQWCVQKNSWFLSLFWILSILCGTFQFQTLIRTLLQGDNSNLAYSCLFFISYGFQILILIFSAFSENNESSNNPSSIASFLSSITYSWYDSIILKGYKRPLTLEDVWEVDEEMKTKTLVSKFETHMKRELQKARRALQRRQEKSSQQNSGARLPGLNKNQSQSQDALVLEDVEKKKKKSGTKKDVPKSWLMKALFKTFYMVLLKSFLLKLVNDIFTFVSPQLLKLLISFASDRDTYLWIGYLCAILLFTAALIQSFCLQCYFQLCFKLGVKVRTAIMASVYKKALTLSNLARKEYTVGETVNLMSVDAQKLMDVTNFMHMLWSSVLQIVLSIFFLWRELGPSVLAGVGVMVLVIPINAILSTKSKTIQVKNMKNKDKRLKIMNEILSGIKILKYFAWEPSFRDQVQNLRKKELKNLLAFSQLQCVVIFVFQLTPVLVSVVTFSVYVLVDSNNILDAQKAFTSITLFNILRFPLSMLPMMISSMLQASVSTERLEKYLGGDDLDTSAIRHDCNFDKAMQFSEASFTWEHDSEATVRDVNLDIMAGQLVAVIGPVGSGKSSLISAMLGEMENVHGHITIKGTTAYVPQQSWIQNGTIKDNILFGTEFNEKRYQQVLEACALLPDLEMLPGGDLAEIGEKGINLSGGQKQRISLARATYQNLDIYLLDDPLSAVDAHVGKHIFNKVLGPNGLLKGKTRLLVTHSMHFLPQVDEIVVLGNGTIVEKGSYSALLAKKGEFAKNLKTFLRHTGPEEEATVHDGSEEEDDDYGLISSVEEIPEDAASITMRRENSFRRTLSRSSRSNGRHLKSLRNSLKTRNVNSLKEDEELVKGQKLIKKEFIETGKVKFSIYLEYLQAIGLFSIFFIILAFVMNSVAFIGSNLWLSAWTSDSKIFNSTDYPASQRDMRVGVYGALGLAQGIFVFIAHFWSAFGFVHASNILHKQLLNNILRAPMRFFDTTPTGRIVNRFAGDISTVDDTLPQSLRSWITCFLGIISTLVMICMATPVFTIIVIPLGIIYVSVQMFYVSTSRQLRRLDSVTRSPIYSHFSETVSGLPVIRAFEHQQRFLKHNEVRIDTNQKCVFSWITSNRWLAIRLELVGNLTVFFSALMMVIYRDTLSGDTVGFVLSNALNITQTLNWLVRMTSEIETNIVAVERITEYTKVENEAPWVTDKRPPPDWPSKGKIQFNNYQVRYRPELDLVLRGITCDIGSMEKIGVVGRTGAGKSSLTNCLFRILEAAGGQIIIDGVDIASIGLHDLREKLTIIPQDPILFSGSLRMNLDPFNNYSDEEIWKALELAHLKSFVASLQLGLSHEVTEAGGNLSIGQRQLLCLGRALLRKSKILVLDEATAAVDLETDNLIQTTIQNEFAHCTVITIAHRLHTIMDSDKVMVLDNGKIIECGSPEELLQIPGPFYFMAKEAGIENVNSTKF

[5] = target: T6, Organic anion transporter 3 (Homo sapiens, UniProt Q8TCC7); assay: Inhibition of OAT3 (unknown origin) expressed in HEK293 cells assessed as reduction of [3H]E-sul substrate uptake at 100 uM by liquid scintillation counting; format: ADME, cell-based; details: hek293, 100 µM; summary of the method: as §2
T6 sequence (Q8TCC7 whole entry): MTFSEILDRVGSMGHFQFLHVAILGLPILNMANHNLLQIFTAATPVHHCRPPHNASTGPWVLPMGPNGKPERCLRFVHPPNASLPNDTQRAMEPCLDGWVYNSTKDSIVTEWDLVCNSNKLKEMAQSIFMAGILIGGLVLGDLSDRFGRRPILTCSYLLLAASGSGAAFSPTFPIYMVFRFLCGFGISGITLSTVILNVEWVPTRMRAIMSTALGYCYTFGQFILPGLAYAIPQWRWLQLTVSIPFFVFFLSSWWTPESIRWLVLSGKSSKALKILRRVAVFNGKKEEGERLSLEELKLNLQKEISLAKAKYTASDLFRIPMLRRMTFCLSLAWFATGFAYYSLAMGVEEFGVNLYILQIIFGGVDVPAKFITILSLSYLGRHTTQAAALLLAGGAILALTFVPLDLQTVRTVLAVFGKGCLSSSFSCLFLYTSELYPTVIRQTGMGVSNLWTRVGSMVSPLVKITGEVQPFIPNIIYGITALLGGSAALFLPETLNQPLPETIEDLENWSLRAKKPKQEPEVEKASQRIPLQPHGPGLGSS

[6] = target: T7, Solute carrier family 22 member 11 (Homo sapiens, UniProt Q9NSA0); assay: Inhibition of OAT4 (unknown origin) expressed in HEK293 cells assessed as reduction of [3H]E-sul substrate uptake at 500 uM by liquid scintillation counting; format: ADME, cell-based; details: hek293, 500 µM
T7 sequence (Q9NSA0 whole entry): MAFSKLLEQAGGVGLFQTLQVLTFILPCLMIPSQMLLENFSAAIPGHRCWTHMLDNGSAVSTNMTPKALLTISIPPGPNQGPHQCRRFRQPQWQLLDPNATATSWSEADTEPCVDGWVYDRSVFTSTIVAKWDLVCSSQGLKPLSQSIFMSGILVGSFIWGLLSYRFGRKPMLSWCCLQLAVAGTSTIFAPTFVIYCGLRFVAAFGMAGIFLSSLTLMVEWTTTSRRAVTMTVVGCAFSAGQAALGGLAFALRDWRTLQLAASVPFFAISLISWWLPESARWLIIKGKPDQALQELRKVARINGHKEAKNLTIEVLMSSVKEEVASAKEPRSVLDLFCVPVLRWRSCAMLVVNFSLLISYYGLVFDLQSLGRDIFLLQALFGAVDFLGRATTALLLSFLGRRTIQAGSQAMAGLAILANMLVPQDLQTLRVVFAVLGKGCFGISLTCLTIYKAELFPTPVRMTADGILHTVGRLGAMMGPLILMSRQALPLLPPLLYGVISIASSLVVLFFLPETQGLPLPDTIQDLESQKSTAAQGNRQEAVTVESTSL
Summary of the method: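 HEK293 cells transfected with OAT4, incubated with 0.1 μM [3H]E-sul and probenecid 500 µM as the inhibitor. Uptake counted by scintillation, normalised to protein, with vector uptake subtracted.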

inhibition (INH) [1]: 98.4%
inhibition (INH) [2]: 97.4%
Compound: CO[C@H]1/C=C/O[C@@]2(C)Oc3c(C)c(O)c4c(O)c(c(/C=N/N5CCN(C)CC5)c(O)c4c3C2=O)NC(=O)/C(C)=C\C=C\[C@H](C)[C@H](O)[C@@H](C)[C@@H](O)[C@@H](C)[C@H](OC(C)=O)[C@@H]1C [RIFAMPIN]

inhibition (INH) [3]: Active
Compound: COc1cc2nc(N3CCN(C(=O)c4ccco4)CC3)nc(N)c2cc1OC [PRAZOSIN]

More lines, now with the values behind:

Compound: C=C[C@H]1C[N@@]2CC[C@H]1C[C@@H]2[C@@H](O)c1ccnc2ccc(OC)cc12 [QUINIDINE]
inhibition at 1500 µM (OCTN1 (SLC22A4)): 83.9%
inhibition at 1500 µM (OCTN2): 89.9%

Compound: CN(C)C(=O)CCSC(SCCC(=O)O)c1cccc(/C=C/c2ccc3ccc(Cl)cc3n2)c1 (stereo not drawn) [MK-571]
inhibition (INH) [4]: Active

Compound: CCCN(CCC)S(=O)(=O)c1ccc(C(=O)O)cc1 [PROBENECID]
inhibition (INH) [5]: 88.5%
inhibition (INH) [6]: 81.4%
